Bioassay records (PubChem)
CHO parental Ca = ATP-evoked calcium signal inhibitors, parental CHO, primary screen, counter-screen for OX1R antagonist project, cell-based, fluorescence, Fluo-8 calcium dye; parental CHO-K1, ATP-induced calcium, Fluo-8 fluorescence; inhibition, % at 5.6 µM; 330,000 compounds, 0.63% hits; AID 463079, 2010;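 active = inhibition above that plate's mean sample inhibition plus 3 SD, cut at about 26% in these data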;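 also: 0% = ATP-challenged DMSO wells and 100% = DMSO wells without ATP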
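Test system: untransfected parental CHO cell line; also added: ATP stimulus; dosing: 5.6 µM, single dose; signal: calcium-sensitive Fluo-8 fluorescence; measure: percent inhibition of ATP-evoked calcium rise, normalized to controls; benchmarks: low control ATP plus DMSO, high control DMSO only; replication: one well per compound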
OX1R antag-1 = OX1R (HCRTR1) antagonists, primary screen, fluorescence, CHO/OX1R cells, Fluo-8 calcium, orexin A; Orexin/Hypocretin receptor type 1 (Homo sapiens), O43613; Fluo-8 calcium fluorescence; inhibition, % at 5 µM; 330,000 compounds, 0.43% hits;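 active = inhibition above its plate's threshold, mean inhibition of all tested compounds on the plate plus 3 SD, cut at about 37% in these data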;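 also: 0% = orexin A challenge wells and 100% = SB-334867-A antagonist wells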
Target sequence (O43613 whole entry, looked up): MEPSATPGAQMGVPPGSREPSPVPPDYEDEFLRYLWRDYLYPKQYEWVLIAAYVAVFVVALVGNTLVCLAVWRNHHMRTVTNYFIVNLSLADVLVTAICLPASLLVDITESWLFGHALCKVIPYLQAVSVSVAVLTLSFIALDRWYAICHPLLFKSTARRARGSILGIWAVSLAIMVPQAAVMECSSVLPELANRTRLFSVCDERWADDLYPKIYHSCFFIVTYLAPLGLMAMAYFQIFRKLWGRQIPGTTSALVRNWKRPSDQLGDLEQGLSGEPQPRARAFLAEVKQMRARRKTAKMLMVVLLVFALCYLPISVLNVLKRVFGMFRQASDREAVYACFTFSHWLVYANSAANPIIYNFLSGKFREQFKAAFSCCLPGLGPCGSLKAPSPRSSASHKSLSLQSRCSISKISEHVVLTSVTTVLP
GPR7 antag = GPR7 receptor antagonists, primary screen, cell-based, fluorescence, single concentration; GPR7-expressing cells, fluorescence antagonist assay; 290,000 compounds, 1.1% hits; AID 1861, 2009; inhibition, % at 4.4 µM; Neuropeptides B/W receptor type 1 (Homo sapiens), P48145; in the data active = inhibition above about 16%, passing the limit was not always enough;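 also: cells stimulated with the agonist NPW; 0% = agonist with vehicle and 100% = vehicle without agonist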
OX1R antag-2 = antagonists of human orexin 1 receptor (OX1R); OX1R-expressing cells, FRET antagonist read-out; AID 485270, 2010; 330,000 compounds, 1.8% hits; inhibition, % at 6.6 µM; Orexin/Hypocretin receptor type 1 (Homo sapiens), O43613; in the data active = inhibition mostly above about 38%, no sharp cut-off; inactive = mostly below about 40%;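 also: 0% = agonist challenge alone and 100% = reference antagonist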
MPTP inh = mitochondrial permeability transition pore inhibitors, primary screen, biochemical, isolated mouse mitochondria, absorbance. Ca2+ swelling absorbance, 30 min. inhibition, % at 10 µM. 360,000 compounds, 1.4% hits;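 active = inhibition of 50% or more, scaled per plate between neutral and stimulator controls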;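 also: 0% = DMSO wells given calcium and 100% = 1 mM EGTA wells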
* marks the source's active call; other numbers are inactive results; · = not tested or not shown. Hits are enriched below; roughly 3.8% of the tested compounds scored in any of these assays.

SMILES	CHO parental Ca	OX1R antag-1	GPR7 antag	OX1R antag-2	MPTP inh
CSc1ccccc1NC(=O)CN(C)C(=O)C(C)SCc1nc2sc(C)c(C)c2c(=O)[nH]1 (stereo not given)	·	·	·	·	-0.9
Cc1ccc(Nc2c(-c3ccccn3)nc3ccc(C)cn23)cc1	36.4*	-25.8	1.5	27.2	3.4
Cc1ccc(CNC(=O)CN(C)S(=O)(=O)c2cccc3nsnc23)cc1	-20.5	-18.9	-0.8	71.3*	-3.2
O=C(O)c1ccc2c(c1)S(=O)(=O)c1cc(Cl)ccc1C2=O	-8.3	-8.5	·	32.4*	-2.8
O=C(COC(=O)c1cn(-c2ccccc2)nc1-c1cccnc1)NC1CC1	-19.6	-22.2	-7.5	13.9	2.5
CCOc1ccc(Nc2ccc3nonc3c2[N+](=O)[O-])cc1	-0.2	-34.6	13.6	44.6*	-0.5
O=C1Nc2ccccc2S/C1=C/c1cccs1	-7.5	-5.1	-11.5	61.1*	2.7
COc1ccc(CNC(=O)c2c(-c3c(F)cccc3Cl)noc2C)cc1	-28.1	-15.8	-6.7	-2.5	-0.9
N#Cc1cc(Nc2c(N)nc[nH]c2=O)c([N+](=O)[O-])cc1C#N	2.3	3.5	-10.7	48.1*	-0.3
COc1ccc(OC)c2sc(N3CCN(C(=O)c4ccc([N+](=O)[O-])s4)CC3)nc12	4.1	1.1	·	46.3*	1.0
CCOc1cccc(CN(C)CC2CCCN(CCc3ccc(Cl)cc3)C2)c1O (stereo not given)	-14.4	-37.9	0.6	4.5	1.3
CCOc1ccc(-n2cnc3sc(C)c(C)c3c2=O)cc1	-2.3	-21.0	-17.1	9.7	1.2
N[C@@H](Cc1ccccc1)c1nnc(SC/C=C/c2ccccc2)o1	-12.8	-38.1	1.9	14.3	0.6
O=C(O)c1ccc(-c2cccc([N+](=O)[O-])c2)o1	4.5	-6.0	-8.5	42.9	1.8
CC(=O)N(C1=C(Cl)C(=O)c2ccccc2C1=O)C1CCCCC1	37.9*	22.0	-19.4	71.1*	31.2
CSc1nc2ccc(NC(=O)c3cccs3)cc2s1	-16.0	-10.3	·	37.5*	1.4
COc1ccc(OC)c(NC(=O)C(C)SCc2nc3sc(C)c(C)c3c(=O)[nH]2)c1 (stereo not given)	-33.1	23.2	·	53.7*	-0.5
O=C(Nc1ccc(F)cc1)Nc1ccc2c(c1)CCC2	39.0*	6.9	-9.6	10.1	23.3
CN(c1ccc(OCC(=O)NCc2cccnc2)cc1)S(=O)(=O)c1ccc(Cl)cc1	-23.3	-18.7	-2.3	13.3	-0.7
O=C(Nc1cccc(-c2cn3ccccc3n2)c1)c1cccs1	-4.1	1.9	5.2	71.0*	-0.1
CN(C)c1ccc2nsnc2c1[N+](=O)[O-]	-0.9	-1.9	-5.2	38.6*	1.8
CCCCc1n[nH]c2c1/C(=N/O)CC(c1ccccc1)C2 (stereo not given)	-6.3	-4.2	10.6	6.8	-2.7
COc1ccc(NC(=O)NCCCN2CCN(c3ccccc3F)CC2)cc1	-19.5	-39.6	-4.3	13.1	-0.2
COc1ccc(CNC(=O)C(C)N2C(=O)NC(c3ccccc3)(c3ccccc3)C2=O)cc1 (stereo not given)	-32.9	16.3	·	35.3*	-1.8
CCCCCCN1C[C@@H](O)[C@H](n2cc(COC(=O)c3ccccc3)nn2)C[C@@H]1c1ccc(OC)cc1	·	·	·	·	-1.9
SMILES	CHO parental Ca	OX1R antag-1	GPR7 antag	OX1R antag-2	MPTP inh
CC(C1CC2CCC1C2)N1CC(O)=C(c2nc3ccccc3[nH]2)C1=N (stereo not given)	-33.2	-23.6	20.9*	16.7	2.3
Cc1ccc(C(=O)Nc2ccc(C(=O)N/N=C/c3ccccn3)cc2)cc1	34.6*	20.3	-9.7	21.8	1.0
O=[N+]([O-])c1ccc2nc(-c3ccncc3)[nH]c2c1	-9.4	-4.9	-18.5	17.3	3.2
CCN1CCN(S(=O)(=O)c2cccc3nsnc23)CC1	-2.2	-11.7	-7.9	40.0	-0.2
CCOc1ccc(S(=O)(=O)N2CCN(C(=O)c3ccc(Cl)c(S(=O)(=O)N4CCOCC4)c3)CC2)cc1	·	·	·	·	0.2
O=C(c1ccc([N+](=O)[O-])s1)N1CCN(c2ccccc2)CC1	-1.9	-17.3	6.7	53.9*	1.3
CC(C)C[C@@H]1CC2=C(C(=O)OC(C)(C)O2)[C@H](c2ccc(Cl)cc2)O1	·	·	·	·	0.3
CN1C(=O)c2ccc(C(=O)Nc3cccnc3)cc2C1=O	·	·	-10.2	·	0.5
Cc1nc(C(F)(F)F)ccc1C(=O)N1CCC1(C)C(=O)NCc1cccs1 (stereo not given)	·	·	·	·	-0.5
Cc1ccc(NC2=C(NCCO)C(=O)c3ccccc3C2=O)cc1	-10.7	-12.3	5.9	56.3*	1.8
Nc1ncnc(Sc2ccccc2)c1[N+](=O)[O-]	-2.6	-8.3	-9.3	46.4*	-1.0
CC(NC(=O)Cc1ccc(F)cc1)c1ccccc1 (stereo not given)	-22.4	-18.6	-11.2	10.9	-1.7
CC(=O)Nc1ccc(NC(=O)c2cc([N+](=O)[O-])cc([N+](=O)[O-])c2)cc1	-4.9	-8.9	-14.5	57.5*	0.2
C/C(=N\OCC(=O)Nc1ccc(F)c(F)c1F)c1cc2ccccc2o1	-15.3	-0.7	2.5	65.0*	3.2
Cc1nc([N+](=O)[O-])cn1CC(O)c1ccc(F)cc1 (stereo not given)	-3.1	-6.6	-10.0	7.0	0.6
COC(=O)CNC(=O)/C=C/c1cc(Br)ccc1OC	-5.1	-13.7	-1.7	21.9	-1.4
O=C(Nc1nccs1)c1ccc(-c2ccccc2[N+](=O)[O-])o1	-6.8	-12.7	-13.0	18.6	-0.1
CSc1ccccc1NC(=O)CO/N=C(\C)c1cc2ccccc2o1	-21.9	-38.3	-2.0	23.2	0.6
Oc1c(Cl)cc(Cl)cc1Sc1cc(Cl)cc(Cl)c1O	101.0*	72.8*	1.9	59.7*	·
NS(=O)(=O)c1cccc(NC(=O)COC(=O)Cc2ccc(S(=O)(=O)N3CCOCC3)s2)c1	·	·	·	·	0.0
CC(=O)c1c(C)[nH]c(C(=O)CN2C(=O)NC(C)(c3ccc(C)cc3)C2=O)c1C (stereo not given)	-7.5	-15.5	19.8*	0.7	-1.0
CCCNC(=S)Nc1ccccc1	-0.9	1.2	-3.5	-1.9	-1.1
Cc1ccn2cc(-c3ccc4c(c3)NC(=O)CO4)nc2c1	1.1	-12.7	16.9*	10.2	-0.4
CCn1c2ccccc2c2cc(NC(=O)c3ccc(Br)o3)ccc21	-7.5	47.9*	19.5	85.4*	29.0
